Assay results: ChEMBL document CHEMBL1806473, “Structure-based optimization of click-based histone deacetylase inhibitors” (Eur J Med Chem, 2011)

What was measured:
Malme-3M [1] = test: Cytotoxicity against human MALME-3M cells; assay type: cell-based
How it was run: (§1)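 Tested in the NCI in vitro disease-oriented human tumour cell line screen, with screening performed by NCI. Growth was read by SRB signal over the drug incubation period at five concentrations: 100, 10, 1.0, 0.1 and 0.01 μM. GI50 is the concentration that reduces growth of treated cells to half that of control cells.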

HOP-92 = test: Cytotoxicity against human HOP92 cells; assay type: cell-based
SR [2] = test: Antiproliferative activity against human SR cells by SRB assay; assay type: functional
How it was run: (§2)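 Cell growth was tested in the NIH in vitro disease-oriented human tumor cell line screen, which NCI ran for these compounds. Compounds were tested at five concentrations (100, 10, 1.0, 0.1 and 0.01 μM), and growth was read by SRB signal. GI50 is the drug concentration that reduces growth of treated cells to half that of control cells during drug incubation.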

UO-31 = test: Antiproliferative activity against human UO31 cells by SRB assay; assay type: functional; how it was run: as §2
SF-268 [3] = test: Antiproliferative activity against human SF268 cells by SRB assay; assay type: functional
How it was run: (§3)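 Tested in the NCI in vitro human tumor cell line screen, run by the National Cancer Institute. Each compound was given at five concentrations (100, 10, 1.0, 0.1 and 0.01 μM). GI50 is the drug concentration that reduces growth of treated cells to half that of control cells during drug incubation, judged from the SRB signal.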

RXF 393 = test: Antiproliferative activity against human RXF393 cells by SRB assay; assay type: functional; how it was run: as §3
TK-10 = test: Antiproliferative activity against human TK10 cells by SRB assay; assay type: functional; how it was run: as §2
Malme-3M [4] = test: Antiproliferative activity against human MALME-3M cells by SRB assay; assay type: functional; how it was run: as §3
A549 = test: Cytotoxicity against human A549 cells; assay type: cell-based; how it was run: as §1
BT-549 [5] = test: Antiproliferative activity against human BT549 cells by SRB assay; assay type: functional; how it was run: as §3
MDA-MB-231 [6] = test: Cytotoxicity against human MDA-MB-231 cells; assay type: functional; how it was run: as §1
OVCAR-3 = test: Antiproliferative activity against human OVCAR3 cells by SRB assay; assay type: functional; how it was run: as §3
U-251 = test: Antiproliferative activity against human U251 cells by SRB assay; assay type: functional; how it was run: as §2
COLO 205 = test: Cytotoxicity against human COLO205 cells; assay type: cell-based; how it was run: as §1
NCI-H23 [7] = test: Antiproliferative activity against human NCI-H23 cells by SRB assay; assay type: functional; how it was run: as §3
SW-620 [8] = test: Cytotoxicity against human SW620 cells; assay type: cell-based
How it was run: (§4)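 Screened by NCI in its in vitro disease-oriented human tumour cell line panel. Compounds tested at five concentrations (100, 10, 1.0, 0.1 and 0.01 μM). Growth read by sulforhodamine B (SRB) signal. GI50 is the concentration reducing growth of treated cells to half that of control cells during the drug incubation.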

SW-620 [9] = test: Antiproliferative activity against human SW620 cells by SRB assay; assay type: functional; how it was run: as §2
NCI-H23 [10] = test: Cytotoxicity against human NCI-H23 cells; assay type: cell-based
SR [11] = test: Cytotoxicity against human SR cells; assay type: cell-based; how it was run: as §4
SF-539 [12] = test: Cytotoxicity against human SF539 cells; assay type: cell-based; how it was run: as §1
CAKI-1 = test: Cytotoxicity against human Caki1 cells; assay type: cell-based
A498 [13] = test: Cytotoxicity against human A498 cells; assay type: cell-based
OVCAR-4 = test: Cytotoxicity against human OVCAR4 cells; assay type: cell-based
T47D = test: Antiproliferative activity against human T47D cells by SRB assay; assay type: functional; how it was run: as §2
SK-MEL-2 = test: Cytotoxicity against human SK-MEL-2 cells; assay type: cell-based; how it was run: as §1
HCT-116 = test: Antiproliferative activity against human HCT116 cells by SRB assay; assay type: functional; how it was run: as §3
DU-145 [14] = test: Antiproliferative activity against human DU145 cells by SRB assay; assay type: functional; how it was run: as §3
NCI-H460 [15] = test: Antiproliferative activity against human NCI-H460 cells by SRB assay; assay type: functional; how it was run: as §3
CCRF-CEM = test: Cytotoxicity against human CCRF-CEM cells; assay type: cell-based
MDA-MB-231 [16] = test: Antiproliferative activity against human MDA-MB-231 cells by SRB assay; assay type: functional; how it was run: as §3
SK-OV-3 [17] = test: Cytotoxicity against human SKOV3 cells; assay type: cell-based
MDA-MB-435 [18] = test: Cytotoxicity against human MDA-MB-435 cells; assay type: cell-based
SF-268 [19] = test: Cytotoxicity against human SF268 cells; assay type: cell-based; how it was run: as §1
MDA-MB-435 [20] = test: Antiproliferative activity against human MDA-MB-435 cells by SRB assay; assay type: functional; how it was run: as §3
BT-549 [21] = test: Cytotoxicity against human BT549 cells; assay type: cell-based
SK-OV-3 [22] = test: Antiproliferative activity against human SKOV3 cells by SRB assay; assay type: functional; how it was run: as §3
NCI-H226 = test: Cytotoxicity against human NCI-H226 cells; assay type: cell-based
ACHN = test: Antiproliferative activity against human ACHN cells by SRB assay; assay type: functional; how it was run: as §3
HOP-62 = test: Cytotoxicity against human HOP62 cells; assay type: cell-based; how it was run: as §1
SF-539 [23] = test: Antiproliferative activity against human SF539 cells by SRB assay; assay type: functional; how it was run: as §3
EKVX [24] = test: Antiproliferative activity against human EKVX cells by SRB assay; assay type: functional; how it was run: as §3
NCI-H460 [25] = test: Cytotoxicity against human NCI-H460 cells; assay type: cell-based
PC-3 = test: Cytotoxicity against human PC3 cells; assay type: cell-based
UACC-62 = test: Antiproliferative activity against human UACC62 cells by SRB assay; assay type: functional; how it was run: as §2
LOX IMVI [26] = test: Antiproliferative activity against human LOXIMVI cells by SRB assay; assay type: functional; how it was run: as §3
MCF7 = test: Antiproliferative activity against human MCF7 cells by SRB assay; assay type: functional; how it was run: as §3
786-0 [27] = test: Cytotoxicity against human 786-0 cells; assay type: cell-based
786-0 [28] = test: Antiproliferative activity against human 786-0 cells by SRB assay; assay type: functional; how it was run: as §3
DU-145 [29] = test: Cytotoxicity against human DU145 cells; assay type: cell-based; how it was run: as §1
HCT-15 = test: Antiproliferative activity against human HCT15 cells by SRB assay; assay type: functional; how it was run: as §3
EKVX [30] = test: Cytotoxicity against human EKVX cells; assay type: cell-based; how it was run: as §1
SK-MEL-28 = test: Antiproliferative activity against human SK-MEL-28 cells by SRB assay; assay type: functional; how it was run: as §3
SN12C = test: Antiproliferative activity against human SN12C cells by SRB assay; assay type: functional; how it was run: as §3
K562 = test: Antiproliferative activity against human K562 cells by SRB assay; assay type: functional; how it was run: as §3
HT-29 = test: Cytotoxicity against human HT-29 cells; assay type: cell-based; how it was run: as §1
NCI-H322M [31] = test: Cytotoxicity against human NCI-H322M cells; assay type: cell-based
LOX IMVI [32] = test: Cytotoxicity against human LOXIMVI cells; assay type: cell-based
SF-295 = test: Antiproliferative activity against human SF295 cells by SRB assay; assay type: functional; how it was run: as §3
NCI-H322M [33] = test: Antiproliferative activity against human NCI-H322M cells by SRB assay; assay type: functional; how it was run: as §3
A498 [34] = test: Antiproliferative activity against human A498 cells by SRB assay; assay type: functional; how it was run: as §3

CC(C)C(/C=C/c1ccccc1)n1cc(/C=C/C(=O)NO)nn1 (stereo not given)
LC50 (Malme-3M [1]): 68.4 µM
LC50 (HOP-92): 22.1 µM
GI50 (SR [2]): 213 nM
GI50 (UO-31): 1480 nM
GI50 (SF-268 [3]): 1870 nM
GI50 (RXF 393): 1190 nM
GI50 (TK-10): 531 nM
GI50 (Malme-3M [4]): 311 nM
LC50 (A549): 88.7 µM
GI50 (BT-549 [5]): 3.28 µM
LC50 (MDA-MB-231 [6]): 73.4 µM
GI50 (OVCAR-3): 1530 nM
GI50 (U-251): 1130 nM
LC50 (COLO 205): 6.1 µM
GI50 (NCI-H23 [7]): 1640 nM
LC50 (SW-620 [8]): 9.22 µM
GI50 (SW-620 [9]): 649 nM
LC50 (NCI-H23 [10]): 12.6 µM
LC50 (SR [11]): > 100 µM
LC50 (SF-539 [12]): 8.21 µM
LC50 (CAKI-1): 6.3 µM
LC50 (A498 [13]): 8.63 µM
LC50 (OVCAR-4): 71.4 µM
GI50 (T47D): 1240 nM
LC50 (SK-MEL-2): > 100 µM
GI50 (HCT-116): 316 nM
GI50 (DU-145 [14]): 1090 nM
GI50 (NCI-H460 [15]): 761 nM
LC50 (CCRF-CEM): > 100 µM
GI50 (MDA-MB-231 [16]): 1970 nM
LC50 (SK-OV-3 [17]): 27.8 µM
LC50 (MDA-MB-435 [18]): 31.6 µM
LC50 (SF-268 [19]): 29.7 µM
GI50 (MDA-MB-435 [20]): 719 nM
LC50 (BT-549 [21]): > 100 µM
GI50 (SK-OV-3 [22]): 1490 nM
LC50 (NCI-H226): 40.1 µM
GI50 (ACHN): 1210 nM
LC50 (HOP-62): 23.4 µM
GI50 (SF-539 [23]): 1190 nM
GI50 (EKVX [24]): 1810 nM
LC50 (NCI-H460 [25]): 42.9 µM
LC50 (PC-3): 46.5 µM
GI50 (UACC-62): 642 nM
GI50 (LOX IMVI [26]): 1180 nM
GI50 (MCF7): 1320 nM
LC50 (786-0 [27]): 6.74 µM
GI50 (786-0 [28]): 1590 nM
LC50 (DU-145 [29]): > 100 µM
GI50 (HCT-15): 2900 nM
LC50 (EKVX [30]): > 100 µM
GI50 (SK-MEL-28): 1590 nM
GI50 (SN12C): 1860 nM
GI50 (K562): 705 nM
LC50 (HT-29): > 100 µM
LC50 (NCI-H322M [31]): > 100 µM
LC50 (LOX IMVI [32]): 5.47 µM
GI50 (SF-295): 1470 nM
GI50 (NCI-H322M [33]): 1360 nM
GI50 (A498 [34]): 1510 nM
